According to ChEMBL document CHEMBL1133628, “Nonnucleoside human cytomegalovirus inhibitors: synthesis and antiviral evaluation of (chlorophenylmethyl)benzothiadiazine dioxide derivatives” (J Med Chem, 2000):
pEC50, pIC50: −log10 of the molar value.

Each compound was assayed on Human betaherpesvirus 5 (assay: In vitro inhibition of HCMV (AD-169) plaque formation.). Settings: not given.
Format: functional, organism-based
Method in brief: (§1)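 Confluent HEL fibroblasts infected with HCMV at 100 PFU of cell-free virus; after a 2-h adsorption, residual virus removed and cells incubated in MEM with 2% FCS containing serial 5-fold compound dilutions, in duplicate. Fixed with ethanol after 7 days at 37 °C, 5% CO2, then Giemsa-stained; cytopathic effect scored microscopically. IC50 read graphically from % cytopathicity; mean of two experiments.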

`O=C1c2ccccc2N(Cc2ccc(Cl)cc2)S(=O)(=O)N1Cc1ccccc1` and `O=C1c2ccccc2N(Cc2ccc(Cl)c(Cl)c2)S(=O)(=O)N1Cc1ccccc1` are within 0.2 log units of each other in pIC50: 5.40 for the first, 5.48 for the second.

Going from `O=C1c2ccccc2N(Cc2ccccc2)S(=O)(=O)N1Cc1ccccc1Cl` to `O=C1c2ccccc2N(COCc2ccccc2)S(=O)(=O)N1Cc1ccccc1`, the pIC50 rises from < 4.30 to 4.70. The second is the more potent here.

Compound `Nc1nc2c(ncn2COC(CO)CO)c(=O)[nH]1` [GANCICLOVIR] has a pIC50 of 5.43.

Each compound was assayed on HEL (assay: Inhibition of cell growth in HEL cells.). Settings: Homo sapiens.
Format: functional
Method in brief: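 HEL fibroblasts seeded at 5×10^3 cells/well and left to proliferate 24 h, then given compound dilutions in duplicate. Incubated 3 days at 37 °C, 5% CO2; cells counted with a Coulter counter. CC50 is the concentration reducing cell growth by 50%.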

`O=C1c2ccccc2N(Cc2ccc(Cl)cc2)S(=O)(=O)N1Cc1ccccc1` and `O=C1c2ccccc2N(Cc2ccc(Cl)c(Cl)c2)S(=O)(=O)N1Cc1ccccc1` cannot be ordered by CC50: > 200 µM for the first, > 200 µM for the second.

`O=C1c2ccccc2N(Cc2ccccc2)S(=O)(=O)N1Cc1ccccc1Cl` and `O=C1c2ccccc2N(COCc2ccccc2)S(=O)(=O)N1Cc1ccccc1` cannot be ordered by CC50: > 200 µM for the first, > 122 µM for the second.

In the case of `Nc1nc2c(ncn2COC(CO)CO)c(=O)[nH]1` [GANCICLOVIR], the CC50 was 394 µM.

These compounds were tested on Human alphaherpesvirus 3 (assay: In vitro inhibition of Thymidine Kinase-Varicella-Zoster Virus(OKA) plaque formation.). Settings: Human alphaherpesvirus 3, oka.
Format: functional, organism-based
Method in brief: (§2)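 Confluent HEL fibroblasts infected with VZV at 20 PFU; after a 2-h adsorption, residual virus removed and cells incubated in MEM with 2% FCS containing serial 5-fold compound dilutions, in duplicate. Fixed with ethanol after 5 days at 37 °C, 5% CO2, then Giemsa-stained; plaques counted microscopically. IC50 read graphically from plaque number (% of control); mean of two independent experiments.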

Compared with `O=C1c2ccccc2N(Cc2ccc(Cl)cc2)S(=O)(=O)N1Cc1ccccc1`, `O=C1c2ccccc2N(Cc2ccc(Cl)c(Cl)c2)S(=O)(=O)N1Cc1ccccc1` is lower in pIC50: 4.74 for the first, < 4.30 for the second.

In the case of `O=C1c2ccccc2N(Cc2ccccc2)S(=O)(=O)N1Cc1ccccc1Cl`, the pIC50 was < 4.30.

The compounds below were run on Human alphaherpesvirus 3 (assay: In vitro inhibition of Thymidine Kinase deficient Varicella Zoster Virus (YS/R) plaque formation.). Settings: not given.
Format: functional, organism-based
Method in brief: as §2

Going from `O=C1c2ccccc2N(Cc2ccc(Cl)cc2)S(=O)(=O)N1Cc1ccccc1` to `O=C1c2ccccc2N(Cc2ccc(Cl)c(Cl)c2)S(=O)(=O)N1Cc1ccccc1`, the pIC50 falls from 5.62 to 5.35 (0.27 log units).

`O=C1c2ccccc2N(Cc2ccccc2)S(=O)(=O)N1Cc1ccccc1Cl` and `O=C1c2ccccc2N(COCc2ccccc2)S(=O)(=O)N1Cc1ccccc1` cannot be ordered by pIC50: < 4.30 for the first, < 4.92 for the second.

The compounds below were run on CCRF-CEM (assay: In vitro inhibition of CEM cell proliferation.). Settings: Homo sapiens.
Format: functional
Method in brief: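 CEM cell proliferation measured alongside the HIV assays; CC50 is the concentration reducing CEM cell proliferation by 50%.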

`O=C1c2ccccc2N(Cc2ccc(Cl)cc2)S(=O)(=O)N1Cc1ccccc1` and `O=C1c2ccccc2N(Cc2ccc(Cl)c(Cl)c2)S(=O)(=O)N1Cc1ccccc1` are within 1.5-fold of each other in CC50: 19.7 µM for the first, 16.4 µM for the second.

Compared with `O=C1c2ccccc2N(Cc2ccccc2)S(=O)(=O)N1Cc1ccccc1Cl`, `O=C1c2ccccc2N(COCc2ccccc2)S(=O)(=O)N1Cc1ccccc1` is lower in CC50: > 250 µM for the first, 25 µM for the second.

These compounds were tested on Human alphaherpesvirus 3 (assay: In vitro inhibition of Thymidine Kinase deficient Varicella Zoster Virus (07/1) plaque formation.). Settings: not given.
Format: functional, organism-based
Method in brief: as §2

Going from `O=C1c2ccccc2N(Cc2ccc(Cl)cc2)S(=O)(=O)N1Cc1ccccc1` to `O=C1c2ccccc2N(Cc2ccc(Cl)c(Cl)c2)S(=O)(=O)N1Cc1ccccc1`, the pIC50 falls from 4.96 to 4.57 (0.39 log units). The first is the more potent here.

`O=C1c2ccccc2N(Cc2ccccc2)S(=O)(=O)N1Cc1ccccc1Cl` and `O=C1c2ccccc2N(COCc2ccccc2)S(=O)(=O)N1Cc1ccccc1` cannot be ordered by pIC50: < 4.30 for the first, < 4.92 for the second.

The compounds below were run on Human betaherpesvirus 5 (assay: concentration required to reduce virus HCMV (G)plaque formation by 50%). Settings: not given.
Format: functional, organism-based
Method in brief: (§3)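 Wild-type HCMV clinical isolates from patients (congenital infection, mononucleosis, AIDS, bone marrow transplant) tested in confluent HEL fibroblasts. IC50 taken as the concentration reducing virus plaque formation by 50%; assays in duplicate.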

In the case of `Nc1nc2c(ncn2COC(CO)CO)c(=O)[nH]1` [GANCICLOVIR], the pIC50 was 5.09.

The compounds below were run on Human betaherpesvirus 5 (assay: concentration required to reduce virus HCMV (D)plaque formation by 50%). Settings: not given.
Format: functional, organism-based
Method in brief: as §3

`Nc1nc2c(ncn2COC(CO)CO)c(=O)[nH]1` [GANCICLOVIR] was tested, and the pIC50 was 5.39.

These compounds were tested on Human immunodeficiency virus 2 (assay: In vitro inhibition of HIV-2(ROD) cytopathicity in CEM cells.). Settings: Human immunodeficiency virus 2, CCRF-CEM.
Format: functional, organism-based
Method in brief: (§4)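 CEM cells at 4×10^5 cells/mL infected with HIV-1 IIIB or HIV-2 ROD (stocks from MT-4 supernatants) at ~100 CCID50/mL, then immediately mixed with compound dilutions. Giant cell formation scored microscopically after 4 days; EC50 is the concentration inhibiting it by 50%. Triplicate assays.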

`O=C1c2ccccc2N(Cc2ccc(Cl)cc2)S(=O)(=O)N1Cc1ccccc1` and `O=C1c2ccccc2N(Cc2ccc(Cl)c(Cl)c2)S(=O)(=O)N1Cc1ccccc1` cannot be ordered by pEC50: 5.10 for the first, < 5.70 for the second.

`O=C1c2ccccc2N(Cc2ccccc2)S(=O)(=O)N1Cc1ccccc1Cl` and `O=C1c2ccccc2N(COCc2ccccc2)S(=O)(=O)N1Cc1ccccc1` cannot be ordered by pEC50: < 3.60 for the first, < 5.10 for the second.

What follows are compounds tested on Human betaherpesvirus 5 (assay: concentration required to reduce virus HCMV (F)plaque formation by 50%). Settings: not given.
Format: functional, organism-based
Method in brief: as §3

Compound `Nc1nc2c(ncn2COC(CO)CO)c(=O)[nH]1` [GANCICLOVIR] has a pIC50 of 5.21.

Each compound was assayed on Human betaherpesvirus 5 (assay: concentration required to reduce virus HCMV (A)plaque formation by 50%). Settings: not given.
Format: functional, organism-based
Method in brief: as §3

Compound `Nc1nc2c(ncn2COC(CO)CO)c(=O)[nH]1` [GANCICLOVIR] has a pIC50 of 5.21.

These compounds were tested on Human betaherpesvirus 5 (assay: concentration required to reduce virus HCMV (B)plaque formation by 50%). Settings: not given.
Format: functional, organism-based
Method in brief: as §3

`Nc1nc2c(ncn2COC(CO)CO)c(=O)[nH]1` [GANCICLOVIR] showed a pIC50 of 5.21.

What follows are compounds tested on Human betaherpesvirus 5 (assay: In vitro inhibition of HCMV (Davis) plaque formation.). Settings: not given.
Format: functional, organism-based
Method in brief: as §1

`O=C1c2ccccc2N(Cc2ccc(Cl)cc2)S(=O)(=O)N1Cc1ccccc1` and `O=C1c2ccccc2N(Cc2ccc(Cl)c(Cl)c2)S(=O)(=O)N1Cc1ccccc1` are within 0.2 log units of each other in pIC50: 5.52 for the first, 5.46 for the second.

With `O=C1c2ccccc2N(Cc2ccccc2)S(=O)(=O)N1Cc1ccccc1Cl` the pIC50 was < 4.30.

What follows are compounds tested on HEL (assay: In vitro alteration in cell morphology in HEL cells.). Settings: Homo sapiens.
Format: functional
Method in brief: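 Normal HEL cells exposed to compounds and examined microscopically; minimum cytotoxic concentration is the lowest giving a detectable change in cell morphology. Duplicate assays.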

`O=C1c2ccccc2N(Cc2ccc(Cl)cc2)S(=O)(=O)N1Cc1ccccc1` and `O=C1c2ccccc2N(Cc2ccc(Cl)c(Cl)c2)S(=O)(=O)N1Cc1ccccc1` cannot be ordered by MCC: > 5 µM for the first, 200 µM for the second.

First: O=C1c2ccccc2N(Cc2ccccc2)S(=O)(=O)N1Cc1ccccc1Cl
Second: O=C1c2ccccc2N(COCc2ccccc2)S(=O)(=O)N1Cc1ccccc1
The MCC of the first is 1.6-fold higher: 200 µM for the first, 122 µM for the second.

For `Nc1nc2c(ncn2COC(CO)CO)c(=O)[nH]1` [GANCICLOVIR], the MCC was > 150 µM.

These compounds were tested on Human betaherpesvirus 5 (assay: concentration required to reduce virus HCMV (E)plaque formation by 50%). Settings: not given.
Format: functional, organism-based
Method in brief: as §3

With `Nc1nc2c(ncn2COC(CO)CO)c(=O)[nH]1` [GANCICLOVIR] the pIC50 was 5.39.

The compounds below were run on Human immunodeficiency virus 1 (assay: In vitro inhibition of HIV-1(IIIB) cytopathicity in CEM cells.). Settings: Human immunodeficiency virus 1, CCRF-CEM.
Format: functional, organism-based
Method in brief: as §4

`O=C1c2ccccc2N(Cc2ccc(Cl)cc2)S(=O)(=O)N1Cc1ccccc1` and `O=C1c2ccccc2N(Cc2ccc(Cl)c(Cl)c2)S(=O)(=O)N1Cc1ccccc1` cannot be ordered by pEC50: 5.19 for the first, < 5.70 for the second.

`O=C1c2ccccc2N(Cc2ccccc2)S(=O)(=O)N1Cc1ccccc1Cl` and `O=C1c2ccccc2N(COCc2ccccc2)S(=O)(=O)N1Cc1ccccc1` cannot be ordered by pEC50: < 3.60 for the first, < 5.10 for the second.

What follows are compounds tested on Human betaherpesvirus 5 (assay: concentration required to reduce virus HCMV (C)plaque formation by 50%). Settings: not given.
Format: functional, organism-based
Method in brief: as §3

In the case of `Nc1nc2c(ncn2COC(CO)CO)c(=O)[nH]1` [GANCICLOVIR], the pIC50 was 5.21.

The compounds below were run on Human alphaherpesvirus 3 (assay: In vitro inhibition of Thymidine Kinase-Varicella Zoster Virus(YS) plaque formation.). Settings: not given.
Format: functional, organism-based
Method in brief: as §2

Going from `O=C1c2ccccc2N(Cc2ccc(Cl)cc2)S(=O)(=O)N1Cc1ccccc1` to `O=C1c2ccccc2N(Cc2ccc(Cl)c(Cl)c2)S(=O)(=O)N1Cc1ccccc1`, the pIC50 falls from 4.66 to < 4.30.

`O=C1c2ccccc2N(Cc2ccccc2)S(=O)(=O)N1Cc1ccccc1Cl` was tested, and the pIC50 was < 4.70.
